Active and inactive are the calls of the source. The calls are words filed in the database; no cut-off is given here.
Tests used:
ECa-109 cell line = assay: Cytotoxicity against human ECA109 cells assessed as cell growth inhibition after 48 hrs by MTT assay; type: functional, cell-based; conditions: ECa-109, 48 h
Method in brief: (§1)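 Adherent cells seeded at 5000/well, left 16−24 h, then exposed 48 h at 37 °C, 5% CO2 in RPMI with 10% FBS. Medium refreshed, MTT added for 4 h at 37 °C, medium removed, formazan dissolved in DMSO, OD570 read. IC50 taken as concentration inhibiting growth by 50%; triplicate.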

K562 [1] = assay: Cytotoxicity against human K562 cells assessed as cell growth inhibition after 48 hrs by MTT assay; type: functional, cell-based; conditions: K562, 48 h
Method in brief: (§2)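 Suspension cells seeded at 5000/well (HL-60 in IMDM, K562 in RPMI, both with 10% FBS) and treated. MTT then added for 4 h at 37 °C; plates centrifuged at 3000 rpm for 30 min, medium removed, DMSO added, OD570 read. IC50 taken as concentration giving 50% growth inhibition; triplicate.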

HepG2 = assay: Cytotoxicity against human HepG2 cells assessed as cell growth inhibition after 48 hrs by MTT assay; type: functional, cell-based; conditions: HepG2, 48 h; method in brief: as §1
A549 = assay: Cytotoxicity against human A549 cells assessed as cell growth inhibition after 48 hrs by MTT assay; type: functional, cell-based; conditions: A549, 48 h; method in brief: as §1
L02 = assay: Cytotoxicity against human HL-7702 cells assessed as cell growth inhibition after 48 hrs by MTT assay; type: cell-based; conditions: L02, 48 h; method in brief: as §1
HL-60 = assay: Cytotoxicity against human HL60 cells assessed as cell growth inhibition after 48 hrs by MTT assay; type: functional, cell-based; conditions: HL-60, 48 h; method in brief: as §2
K562 [2] = assay: Antitumor activity against CM-Dil-labeled human K562 cells xenografted in wild-type zebrafish embryos assessed as reduction in cell migration at 10 ug/ml measured after 48 hrs by confocal microscopic analysis; type: functional, cell-based
Method in brief: (§3)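 K562 cells labelled with CM-Dil, suspended in FBS-free medium at (1 × 107)/mL and microinjected into wild-type zebrafish embryos kept at 28 °C in embryonic medium. After 4 h, embryos with the same injection spot were pooled at 15−20 per well and exposed to compound; Taxol served as positive control. At 48 h, confocal imaging gave fluorescent area (migration) and fluorescence intensity (cell number); n = 15.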

K562 [3] = assay: Antitumor activity against CM-Dil-labeled human K562 cells xenografted in wild-type zebrafish embryos assessed as tumor growth inhibition at 10 ug/ml measured after 48 hrs by confocal microscopic analysis; type: functional, cell-based; method in brief: as §3
K562 [4] = assay: Induction of apoptosis in human K562 cells assessed as necrotic cells at 1 uM after 48 hrs by Annexin V-FITC/propidium iodide-staining based flow cytometric analysis (reference value: 0.13 to 0.27%); type: functional
Method in brief: (§4)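 K562 seeded at 4 × 10^5 cells/well, 12 h, then exposed 48 h. Cells washed in ice-cold PBS, suspended in binding buffer, stained with annexin V-FITC and PI for 15 min at room temperature in the dark, and read by flow cytometry within 1 h. Cells counted as early/late apoptotic as % of total; n = 3.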

K562 [5] = assay: Induction of apoptosis in human K562 cells assessed as early apoptotic cells at 1 uM after 48 hrs by Annexin V-FITC/propidium iodide-staining based flow cytometric analysis (reference value: 0.92 to 1.45%); type: functional; method in brief: as §4
K562 [6] = assay: Induction of mitochondrial membrane depolarization in human K562 cells assessed as cells with mitochondrial membrane potential loss at 6 uM after 48 hrs by JC-1 staining based flow cytometric analysis (reference value: 1.89 to 2.23%); type: functional
K562 [7] = assay: Induction of mitochondrial membrane depolarization in human K562 cells assessed as cells with mitochondrial membrane potential loss at 4 uM after 48 hrs by JC-1 staining based flow cytometric analysis (reference value: 1.89 to 2.23%); type: functional
K562 [8] = assay: Decrease in mitochondrial membrane potential in human K562 cells at 1 to 2 uM after 48 hrs by JC-1 staining based fluorescence microscopic analysis; type: functional, cell-based
Method in brief: (§5)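 K562 seeded at 4 × 10^5 cells/well, after 12 h treated 48 h. Cells washed in ice-cold PBS, loaded with JC-1 ([…]) at 37 °C for 15 min, rinsed, and analysed by flow cytometry (% cells with red aggregates) and fluorescence microscopy (red aggregates vs green monomers).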

K562 [9] = assay: Induction of mitochondrial membrane depolarization in human K562 cells assessed as cells with intact mitochondrial membrane potential at 6 uM after 48 hrs by JC-1 staining based flow cytometric analysis (reference value: 97.63 to 97.67%); type: functional
K562 [10] = assay: Induction of apoptosis in human K562 cells assessed as late apoptotic cells at 3 uM after 48 hrs by Annexin V-FITC/propidium iodide-staining based flow cytometric analysis (reference value: 2.25 to 2.67%); type: functional; method in brief: as §4
K562 [11] = assay: Induction of apoptosis in human K562 cells assessed as viable cells at 2 uM after 48 hrs by Annexin V-FITC/propidium iodide-staining based flow cytometric analysis (reference value: 95.75 to 96.56%); type: functional; conditions: K562, 48 h, read-out: Activity; method in brief: as §4
K562 [12] = assay: Induction of apoptosis in human K562 cells assessed as early apoptotic cells at 2 uM after 48 hrs by Annexin V-FITC/propidium iodide-staining based flow cytometric analysis (reference value: 0.92 to 1.45%); type: functional; method in brief: as §4
K562 [13] = assay: Decrease in mitochondrial membrane potential in human K562 cells after 48 hrs by JC-1 staining based flow cytometry; type: functional, cell-based; method in brief: as §5
K562 [14] = assay: Induction of mitochondrial membrane depolarization in human K562 cells assessed as cells with intact mitochondrial membrane potential at 4 uM after 48 hrs by JC-1 staining based flow cytometric analysis (reference value: 97.63 to 97.67%); type: functional
K562 [15] = assay: Induction of apoptosis in human K562 cells assessed as viable cells at 1 uM after 48 hrs by Annexin V-FITC/propidium iodide-staining based flow cytometric analysis (reference value: 95.75 to 96.56%); type: functional; conditions: K562, 48 h, read-out: Activity; method in brief: as §4
K562 [16] = assay: Induction of apoptosis in human K562 cells assessed as necrotic cells at 3 uM after 48 hrs by Annexin V-FITC/propidium iodide-staining based flow cytometric analysis (reference value: 0.13 to 0.27%); type: functional; method in brief: as §4
K562 [17] = assay: Induction of apoptosis in human K562 cells assessed as upregulation of cleaved PARP up to 6 uM after 48 hrs by Western blot analysis; type: functional, cell-based
K562 [18] = assay: Induction of apoptosis in human K562 cells assessed as early apoptotic cells at 3 uM after 48 hrs by Annexin V-FITC/propidium iodide-staining based flow cytometric analysis (reference value: 0.92 to 1.45%); type: functional; method in brief: as §4
K562 [19] = assay: Induction of apoptosis in human K562 cells assessed as late apoptotic cells at 1 uM after 48 hrs by Annexin V-FITC/propidium iodide-staining based flow cytometric analysis (reference value: 2.25 to 2.67%); type: functional; method in brief: as §4
K562 [20] = assay: Induction of ROS generation in human K562 cells at 1 uM after 48 hrs by DCFH-DA probe based flow cytometric analysis relative to control; type: functional
Method in brief: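 K562 seeded at 4 × 10^5 cells/well, 12 h, then treated 48 h. Washed cells loaded with DCFH-DA in FBS-free medium at 37 °C for 30 min, rinsed, read by flow cytometry. ROSup was the positive control; mean ± SD, n = 3.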

K562 [21] = assay: Induction of apoptosis in human K562 cells assessed as increase in cytosolic cytochrome c level up to 6 uM after 48 hrs by Western blot analysis; type: functional, cell-based
Method in brief: (§6)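 K562 treated 48 h, then lysed on ice for 30 min; cytosolic and mitochondrial fractions isolated by kit where needed, protein measured by BCA. 60 μg/lane run on SDS-PAGE, transferred to PVDF, blocked in 5% milk/TBST for 4 h. Probed for cytochrome c, caspase-9, caspase-3 (total/cleaved), PARP; alkaline phosphatase secondary.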

K562 [22] = assay: Induction of apoptosis in human K562 cells assessed as necrotic cells at 2 uM after 48 hrs by Annexin V-FITC/propidium iodide-staining based flow cytometric analysis (reference value: 0.13 to 0.27%); type: functional; method in brief: as §4
K562 [23] = assay: Induction of mitochondrial membrane depolarization in human K562 cells assessed as cells with intact mitochondrial membrane potential at 2 uM after 48 hrs by JC-1 staining based flow cytometric analysis (reference value: 97.63 to 97.67%); type: functional; method in brief: as §5
K562 [24] = assay: Induction of apoptosis in human K562 cells assessed as viable cells at 3 uM after 48 hrs by Annexin V-FITC/propidium iodide-staining based flow cytometric analysis (reference value: 95.75 to 96.56%); type: functional; conditions: K562, 48 h, read-out: Activity; method in brief: as §4
K562 [25] = assay: Induction of apoptosis in human K562 cells assessed as late apoptotic cells at 2 uM after 48 hrs by Annexin V-FITC/propidium iodide-staining based flow cytometric analysis (reference value: 2.25 to 2.67%); type: functional; method in brief: as §4
K562 [26] = assay: Induction of apoptosis in human K562 cells after 48 hrs by Annexin V-FITC/propidium iodide-staining based flow cytometric analysis; type: functional, cell-based; method in brief: as §4
K562 [27] = assay: Induction of mitochondrial membrane depolarization in human K562 cells assessed as cells with mitochondrial membrane potential loss at 2 uM after 48 hrs by JC-1 staining based flow cytometric analysis (reference value: 1.89 to 2.23%); type: functional
K562 [28] = assay: Induction of apoptosis in human K562 cells assessed as decrease in cytochrome c level in mitochondria up to 6 uM after 48 hrs by Western blot analysis; type: functional, cell-based; method in brief: as §6

## C=C(C)[C@@H]1CC[C@]2(COC(=O)CCCC[P+](c3ccccc3)(c3ccccc3)c3ccccc3)CC[C@]3(C)[C@H](CC[C@@H]4[C@@]5(C)CC[C@H](OC=O)C(C)(C)[C@@H]5CC[C@]43C)[C@@H]12
ECa-109 cell line
  IC50: 950 nM
K562 [1]
  IC50: 810 nM
HepG2
  IC50: 1110 nM
A549
  IC50: 1100 nM
L02
  IC50: 8320 nM
HL-60
  IC50: 710 nM

## C=C(C)[C@@H]1CC[C@]2(COC(=O)CCCC[P+](c3ccccc3)(c3ccccc3)c3ccccc3)CC[C@]3(C)[C@H](CC[C@@H]4[C@@]5(C)CC[C@H](OC(C)=O)C(C)(C)[C@@H]5CC[C@]43C)[C@@H]12
ECa-109 cell line
  IC50: 1410 nM
K562 [1]
  IC50: 620 nM
HepG2
  IC50: 2420 nM
A549
  IC50: 830 nM
L02
  IC50: 7180 nM
HL-60
  IC50: 580 nM

## O=C(O)CCCC[P+](c1ccccc1)(c1ccccc1)c1ccccc1
ECa-109 cell line
  IC50: 112000 nM
K562 [1]
  IC50: > 200000 nM
HepG2
  IC50: 158000 nM
A549
  IC50: 172000 nM
L02
  IC50: > 200000 nM
HL-60
  IC50: 118000 nM

## CC(=O)O[C@H]1C(=O)[C@@]2(C)[C@H]([C@H](OC(=O)c3ccccc3)[C@]3(O)C[C@H](OC(=O)[C@H](O)[C@@H](NC(=O)c4ccccc4)c4ccccc4)C(C)=C1C3(C)C)[C@]1(OC(C)=O)CO[C@@H]1C[C@@H]2O
K562 [2]
  Activity: Active
K562 [3]
  TGI: Active

## C=C(C)[C@@H]1CC[C@]2(C(=O)O)CC[C@]3(C)[C@H](CC[C@@H]4[C@@]5(C)CC[C@H](OC(=O)CCCC[P+](c6ccccc6)(c6ccccc6)c6ccccc6)C(C)(C)[C@@H]5CC[C@]43C)[C@@H]12.[Br-]
K562 [4]
  Activity: 0.14%
K562 [5]
  Activity: 9.55%
K562 [6]
  Activity: 72.12%
K562 [7]
  Activity: 58.36%
K562 [8]
  Activity: Active
K562 [9]
  Activity: 27.63%
K562 [10]
  Activity: 26.46%
K562 [11]
  viability at 2 µM: 72.6%
ECa-109 cell line
  IC50: 920 nM
K562 [1]
  IC50: 1240 nM
K562 [12]
  Activity: 10.78%
K562 [13]
  Activity: Dose-dependent effect
K562 [14]
  Activity: 41.5%
K562 [15]
  viability at 1 µM: 81%
K562 [16]
  Activity: 0.7%
K562 [17]
  Activity: Active
K562 [18]
  Activity: 11.47%
K562 [19]
  Activity: 9.35%
K562 [20]
  Activity: 50%
K562 [21]
  Activity: Active
K562 [22]
  Activity: 0.23%
K562 [23]
  Activity: 75.16%
HepG2
  IC50: 1070 nM
K562 [24]
  viability at 3 µM: 61.4%
K562 [25]
  Activity: 16.43%
A549
  IC50: 1260 nM
K562 [26]
  Activity: Dose-dependent effect
K562 [27]
  Activity: 24.68%
L02
  IC50: 4920 nM
HL-60
  IC50: 320 nM
K562 [28]
  Activity: Active

From ChEMBL document CHEMBL4011654, “Mitochondria-Targeted Lupane Triterpenoid Derivatives and Their Selective Apoptosis-Inducing Anticancer Mechanisms” (J Med Chem, 2017)
